Assay outcomes (PubChem BioAssay)
ZTA DNA inh = blocks Epstein-Barr virus ZTA, an EBNA-1 counter-screen. P03206. ZTA-DNA binding, fluorescence polarization. inhibition, % at 11 µM. 320,000 compounds, 0.15% hits. AID 2234; in the data active = inhibition above about 33%
Target sequence (P03206 whole entry, looked up): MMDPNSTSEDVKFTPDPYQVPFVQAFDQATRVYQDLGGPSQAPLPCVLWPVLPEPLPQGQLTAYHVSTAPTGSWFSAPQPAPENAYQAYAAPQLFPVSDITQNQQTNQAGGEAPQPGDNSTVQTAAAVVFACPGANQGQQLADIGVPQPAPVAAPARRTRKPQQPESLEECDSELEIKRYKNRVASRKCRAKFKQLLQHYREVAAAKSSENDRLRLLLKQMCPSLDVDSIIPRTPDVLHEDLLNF
PP1 counter = counter-screen for PP5 inhibitors: inhibitors of human PP1-alpha; purified PP1alpha, OMFP fluorescence; inhibition, % at 6.7 µM; 320,000 compounds, 0.9% hits;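 active = inhibition above the mean inhibition of all tested compounds plus 3 SD, computed separately for each screening campaign, cut at about 15% in these data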
Target sequence (P62136 whole entry, looked up): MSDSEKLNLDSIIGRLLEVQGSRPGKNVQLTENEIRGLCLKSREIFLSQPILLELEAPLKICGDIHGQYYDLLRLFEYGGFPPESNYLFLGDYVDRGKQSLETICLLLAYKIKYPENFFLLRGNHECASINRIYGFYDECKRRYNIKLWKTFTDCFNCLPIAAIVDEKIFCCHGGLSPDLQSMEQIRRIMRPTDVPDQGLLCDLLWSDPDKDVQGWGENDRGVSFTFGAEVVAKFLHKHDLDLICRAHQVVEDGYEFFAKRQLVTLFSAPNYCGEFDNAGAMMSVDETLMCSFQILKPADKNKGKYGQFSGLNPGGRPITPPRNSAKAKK
EBNA-1 inhibitor = blocks EBNA-1 binding to DNA | EBNA-1 DNA binding, fluorescence polarization | inhibition, % at 14.8 µM | 300,000 compounds, 0.34% hits | AID 1950; in the data active = inhibition above about 28%
core dimer inh = HCV core protein dimerization inhibition. TR-FRET GST/Flag-core106 dimerization, 1536-well. inhibition, % at 5 µM. 300,000 compounds, 0.33% hits;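 active = inhibition above the mean of all tested compounds plus 3 SD, set per screening campaign, cut at about 45% in these data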
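Material: Tagged HCV core106 pair (GST and Flag) | Amount: GST-core106 13.5 nM, Flag-core106 17 nM | Medium: KF-containing HEPES buffer, pH 7.45, DTT, CHAPS, BSA | Reagent: Eu donor and XL665 acceptor anti-tag antibodies | Schedule: 4 h at 22.5 °C | Technique: Time-resolved FRET, ex 340 nm, em 617 and 671 nm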
HCV NS3 hel inh = HCV NS3 helicase inhibition | NS3 helicase DNA unwinding, Cy5 molecular beacon fluorescence | inhibition, % at 10.9 µM | 290,000 compounds, 0.56% hits;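 active = inhibition above the mean of all tested compounds plus 3 SD, set per campaign, cut at about 35% in these data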
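assay system = NS3 helicase fragment of HCV | buffer or medium = MOPS pH 6.5, MgCl2, DTT, Tween20, BSA | timing = 60 min unwinding reaction at 25 °C after ATP addition | signal = Cy5 beacon fluorescence read at start and 1 h | read-out basis = % inhibition of unwinding | control set = low DMSO, high thioflavine S at 110 µM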
NS3 hel confirm = confirmation of Hepatitis C virus NS3 helicase inhibitors; shares compounds with HCV NS3 hel inh; 1,600 compounds, 31% hits; NS3 helicase DNA unwinding, Cy5 molecular beacon fluorescence; inhibition, % at 10.9 µM;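 active = inhibition above the mean of all tested compounds plus 3 SD, cutoff set per campaign, cut at about 36% in these data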
DNA FID counter = intercalator displacement, NS3 helicase counter-screen; shares compounds with HCV NS3 hel inh; DNA fluorescent intercalator displacement, fluorescence; AID 1945; inhibition, % at 7.9 µM; 1,600 compounds, 4% hits; in the data active = inhibition above about 37%;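 note: higher means more displacement of ethidium bromide from the DNA hairpin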
A number is an active result; - = inactive; . = not tested or not shown; + = active, no number; ! = not active in a repeat. An excerpt weighted towards active compounds, which were near 1.9% of everything screened.

SMILES | ZTA DNA inh | PP1 counter | EBNA-1 inhibitor | core dimer inh | HCV NS3 hel inh | NS3 hel confirm | DNA FID counter
Cn1cnnc1Sc1cc(N2CCN(S(=O)(=O)c3ccc4ccccc4c3)CC2)ccc1[N+](=O)[O-] | - | - | - | - | - | . | .
CCc1ccc(N2NC(=O)/C(=C/C=C/c3ccco3)C2=O)cc1 | - | - | - | - | 50 | 46 | -
CC(Oc1ccc2c(-c3ccccc3)cc(=O)oc2c1)C(=O)NC(Cc1c[nH]c2ccc(O)cc12)C(=O)O (stereo not given) | - | - | - | - | 41 | 39 | -
CC1Sc2ccc(S(=O)(=O)CCC(=O)NC3CCCC(C)C3C)cc2NC1=O (stereo not given) | - | - | - | - | 54 | - | -
COc1cc(/C=N/NC(N)=O)cc([N+](=O)[O-])c1O | - | - | - | - | 39 | - | -
N#Cc1c(N2C(=O)Nc3ccccc3N2O)sc2c1CCCCCC2 | - | - | - | - | 42 | 54 | -
O=C(O)CCCN1C(=O)/C(=C\c2ccco2)SC1=S | . | . | . | . | 39 | - | -
Cc1ccc2nc(NC(=O)c3ccc4ncsc4c3)sc2c1 | - | - | - | - | - | . | .
CS(=O)(=O)c1sc2nc(-c3cccs3)cc(-c3ccccc3)c2c1N | - | - | - | 51 | 46 | 78 | -
CC1(C)C(=O)Nc2ccccc2N1C(=O)Cn1ncc(Cl)c(Cl)c1=O | - | - | - | - | 47 | - | -
O=C(Cn1c(=O)oc2ccccc21)Nc1cccc(Cl)c1 | - | - | - | - | - | . | .
Fc1ccc(N2CCN(c3cnc4ccccc4n3)CC2)cc1 | - | - | - | - | - | . | .
CCNc1nnc(-c2ccc(C)cc2)o1 | - | - | - | - | 52 | - | -
CCN(CC)c1ccc(N=C2C(=O)Nc3ccccc32)cc1 | + | - | + | - | 45 | - | -
CCNC(=O)Cn1cc(C(F)(F)F)cc(Cl)c1=O | - | - | - | - | - | . | .
Cc1cn2c(nc1=O)OC1CC2OC1CO (stereo not given) | - | - | - | - | - | . | .
CNc1nc(-c2ccccn2)nnc1-c1ccccc1 | - | - | - | - | - | . | .
Cc1cc(/C=N/NC(=O)C(O)(c2ccccc2)c2ccccc2)c(C)n1-c1ccc(C(=O)O)cc1 | - | - | - | - | 39 | - | -
CCCN(C(=O)COC(=O)CSc1ccc([N+](=O)[O-])cc1)C1CCS(=O)(=O)C1 (stereo not given) | - | - | . | . | . | . | .
COc1ccc(OCC(=O)N/N=C/C(C)=C/c2ccco2)c(Br)c1 | - | 17 | - | - | 45 | - | -
NNC(=O)c1ccc(COc2ccc3c(c2)CCC3)cc1 | - | - | - | - | - | . | .
O=C1CS/C(=N\N=C\c2ccco2)N1c1ccccc1 | - | - | - | - | 41 | - | -
C=CCn1c(SCCCC)nc(O)cc1=O | - | - | - | - | 40! | - | -
COc1ccc(N2Cc3cccc(C(=O)N4CCOCC4)c3C2=O)cc1 | - | - | - | - | - | . | .
Cc1c(NC(=O)c2nn3c(C(F)(F)F)cc(-c4ccccc4)nc3c2Cl)c(=O)n(-c2ccccc2)n1C | - | - | - | - | 37 | - | -
SMILES | ZTA DNA inh | PP1 counter | EBNA-1 inhibitor | core dimer inh | HCV NS3 hel inh | NS3 hel confirm | DNA FID counter
O=C1N=c2ccccc2=C1c1sc(Nc2ccc(O)cc2)nc1O | . | . | . | . | 72 | - | -
CC(C)N=c1scc(-c2cccs2)n1/N=C/c1ccc(O)c(O)c1O | - | - | - | - | 43 | - | -
NC(=O)CNC(=O)C1CCN(S(=O)(=O)c2ccc(-n3cnnn3)cc2)CC1 | - | - | - | - | - | . | .
COc1ccccc1N(CC(=O)NCCSCc1ccccc1Cl)S(C)(=O)=O | - | - | - | - | - | . | .
Cc1cc(-c2csc(NC(=O)c3ccc(S(=O)(=O)N(C)C)cc3)n2)c(C)n1-c1ccccc1 | - | - | - | - | 66 | - | -
O=C(O)c1ccc(N=Nc2c(O)[nH]c3ccc(Br)cc23)cc1 | - | - | - | - | - | . | .
Oc1ccc(-c2csc(Nc3cccc4ccccc34)n2)cc1O | - | - | - | - | 42 | - | -
NS(=O)(=O)c1ccc(-n2nc(C(=O)O)cc2-c2ccc(Cl)cc2)cc1 | - | - | - | - | - | . | .
CCCN1CCN(C(=O)CCc2nnc3ccc(N4CCN(c5cccc(OC)c5)CC4)nn23)CC1 | - | - | - | - | - | . | .
CC1CCCN(C(=O)CCS(=O)(=O)c2ccc3c(c2)NC(=O)C(C)S3)C1 (stereo not given) | - | - | - | - | 44 | - | -
O=C(O)/C=C/c1ccc2c(-c3ccccc3)onc2c1 | - | - | - | - | 54 | - | -
Cc1cc(=O)oc2cc(NC(=O)CCOc3ccccc3)ccc12 | - | - | - | - | - | . | .
O=C(Nc1cc(C(F)(F)F)ccc1N1CCOCC1)C1Cc2ccccc2CN1C(=O)c1ccco1 (stereo not given) | - | - | - | - | 57 | - | -
COc1cc(NC(=S)NC(=O)c2ccc(C(C)(C)C)cc2)ccc1NC(=O)c1cccs1 | - | - | - | - | - | . | .
Cc1c(N=C2N=C(NC(=O)NC(C)(C)C)c3ccccc32)c(=O)n(-c2ccccc2)n1C | - | - | - | - | 58 | - | -
Cc1ccc(Cn2nnc3c(=O)[nH]c(C4CCN(S(=O)(=O)Cc5ccccc5)CC4)nc32)cc1 | - | - | - | - | - | . | .
Cc1ccccc1C(=O)Nc1ccc(-c2nc3ccc(C(=O)c4ccccc4)cc3[nH]2)cc1 | - | - | - | - | - | . | .
O=C(O)c1ccc(N/N=C/c2ccc(C(F)(F)F)cc2)cc1 | - | - | - | - | 37 | 56 | -
Cc1ccc(-n2c(SCC(=O)Nc3ccc4c5c(cccc35)CC4)nc(O)c(C)c2=O)cc1 | - | - | - | - | - | . | .
CN1C(=O)[C@H]2[C@@H](/C=C/c3ccccc3)N3C(=O)CN(CCO)C(=O)[C@@]3(Cc3ccccc3)[C@H]2C1=O | - | - | - | - | 44 | - | -
CCCc1cc(=O)oc2cc(OCC(=O)NC(Cc3c[nH]c4ccc(O)cc34)C(=O)O)c(Cl)cc12 (stereo not given) | - | - | - | - | 53 | - | -
CCCOc1ccccc1C(=O)N1CCNC(=O)C1CC(=O)OC(C)C (stereo not given) | - | - | - | - | - | . | .
COc1ccc(CC(=O)Nc2cc(=O)n(C)c(=O)n2C)cc1 | - | - | - | - | 56 | - | -
COc1ccc(/C=C2\N=C(C)OC2=O)cc1OC | - | - | - | - | 38 | - | -
Oc1cccc(C=Nc2cccc3ccccc23)c1O | - | - | - | - | 46 | - | -
Cc1[nH]n2c(=O)cc(C(C)C)nc2c1-c1ccccc1 | - | - | - | - | - | . | .
CCCCN(C)CCN1C(=O)C2C(C(=O)Nc3ccc(C)cc3)C3C=CC2(O3)C1C(=O)NC1CCCCC1 (stereo not given) | - | - | - | - | - | . | .
COc1ccc(C2=NN(C(=O)CCC(=O)O)C(c3ccc(Br)cc3)C2)cc1 (stereo not given) | - | - | - | - | 38 | - | -
Cc1cccc(CNCc2ccccc2)c1 | - | - | - | - | 38 | - | -
Cc1nn(CC(=O)N2CCCCCC2)c(=O)c2cc3occc3n12 | - | - | - | - | - | . | .
